Assay results: ChEMBL document CHEMBL1135243, “Evaluation of morphogenic regulatory activity of farnesoic acid and its derivatives against Candida albicans dimorphism” (Bioorg Med Chem Lett, 2002)
In brackets after ≈: the same amount, converted by molar mass.

Tests used:
Candida albicans [1] = assay: In vitro inhibition of yeast cell growth of candida albicans; No inhibition; type: functional, organism-based
Candida albicans [2] = assay: In vitro inhibition of yeast-to-hypha transition in candida albicans; No inhibition; type: functional, organism-based
Candida albicans [3] = assay: In vitro inhibition of yeast cell growth of candida albicans at a concentration of 100 ug/mL; type: functional
Candida albicans [4] = assay: In vitro inhibition of yeast-to-hypha transition in candida albicans; type: functional, organism-based
Candida albicans [5] = assay: In vitro inhibition of yeast cell growth of candida albicans; type: functional, organism-based
Candida albicans [6] = assay: In vitro inhibition of yeast-to-hypha transition in candida albicans at a concentration of 100 ug/mL; type: functional
Procedure, shortened: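 C. albicans ATCC 10231 grown 48 h at 30 °C in YPD, washed twice in sterile water. DMSO stocks diluted in glucose salts (GS) medium, final DMSO below 0.5%. Cells at 10^5 cells/mL in GS with compound, 4 h at 37 °C. Yeast vs hypha (germ tube) percentages counted microscopically on 200 cells from triplicate dishes, relative to 0.5% DMSO control. Highest concentration tested.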

## CC(C)=CCC/C(C)=C/CC/C(C)=C/C(=O)OCc1ccccc1
Candida albicans [1]
  IC50: > 100 µg/mL
Candida albicans [2]
  IC50: > 100 µg/mL

## COC(=O)/C=C(\C)CC/C=C(\C)CCC=C(C)C
Candida albicans [1]
  IC50: > 100 µg/mL
Candida albicans [2]
  IC50: > 100 µg/mL

## C=CCOC(=O)/C=C(\C)CC/C=C(\C)CCC=C(C)C
Candida albicans [1]
  IC50: > 100 µg/mL
Candida albicans [2]
  IC50: > 100 µg/mL

## CC(C)=CCC/C(C)=C/C(=O)O
Candida albicans [3]
  inhibition at 100 µg/mL: 57%
Candida albicans [2]
  IC50: > 100 µg/mL

## C=CCNC(=O)/C=C(\C)CC/C=C(\C)CCC=C(C)C
Candida albicans [1]
  IC50: > 100 µg/mL
Candida albicans [2]
  IC50: > 100 µg/mL

## CC(C)=CCC/C(C)=C/CC/C(C)=C/C(=O)O
Candida albicans [4]
  IC50: 4.56 µg/mL (≈ 19.3 µM)
Candida albicans [1]
  IC50: > 100 µg/mL

## CC(C)=CCC/C(C)=C/CC/C(C)=C/C(=O)OCC=C(C)C
Candida albicans [1]
  IC50: > 100 µg/mL
Candida albicans [2]
  IC50: > 100 µg/mL

## CC(C)=CCC/C(C)=C/CC/C(C)=C/C(=O)N(C)C
Candida albicans [4]
  IC50: 16.9 µg/mL (≈ 64.3 µM)
Candida albicans [5]
  IC50: 43.7 µg/mL (≈ 166 µM)

## CC(C)=CCC/C(C)=C/CC/C(C)=C/C(=O)OC/C=C(\C)CCC=C(C)C
Candida albicans [1]
  IC50: > 100 µg/mL
Candida albicans [2]
  IC50: > 100 µg/mL

## CC(C)=CCC/C(C)=C/CC/C(C)=C/C(N)=O
Candida albicans [4]
  IC50: 20.7 µg/mL (≈ 88 µM)
Candida albicans [5]
  IC50: 26.3 µg/mL (≈ 112 µM)

## CC(C)=CCC/C(C)=C/CC/C(C)=C/COC(=O)/C=C(\C)CC/C=C(\C)CCC=C(C)C
Candida albicans [1]
  IC50: > 100 µg/mL
Candida albicans [2]
  IC50: > 100 µg/mL

## CNC(=O)/C=C(\C)CC/C=C(\C)CCC=C(C)C
Candida albicans [1]
  IC50: > 100 µg/mL
Candida albicans [2]
  IC50: > 100 µg/mL

## CC(C)=CCC/C(C)=C/CC/C(C)=C\C(=O)O
Candida albicans [6]
  inhibition at 100 µg/mL: 18%
Candida albicans [1]
  IC50: > 100 µg/mL

## CC(C)=CCC/C(C)=C/CC/C(C)=C/CO [FARNESOL]
Candida albicans [4]
  IC50: 2.82 µg/mL (≈ 12.7 µM)
Candida albicans [3]
  inhibition at 100 µg/mL: 35%

## CC(C)=CCC/C(C)=C/CC/C(C)=C/C(=O)N1CCOCC1
Candida albicans [4]
  IC50: 41 µg/mL (≈ 134 µM)
Candida albicans [5]
  IC50: 87.5 µg/mL (≈ 286 µM)

## CC(C)=CCC/C(C)=C/CC/C(C)=C/CC/C(C)=C/C(=O)O [GERANYLGERANOIC ACID]
Candida albicans [1]
  IC50: > 100 µg/mL
Candida albicans [2]
  IC50: > 100 µg/mL

## CC(C)=CCC/C(C)=C/CC/C(C)=C/C(=O)OC/C=C/c1ccccc1
Candida albicans [1]
  IC50: > 100 µg/mL
Candida albicans [2]
  IC50: > 100 µg/mL
